Laboratory results as given in article PMC4846294 (Bioorganic & medicinal chemistry, 2016).
“Also recorded” adds a separate entry of the source. Read-outs that look alike come from different tables or passages of the source. Blank lines part the entries; values can stand above or below the molecule they belong to.

Tests used:
NCI-H460 (lung) = assay: SRB cytotoxicity assay, NCI-H460; format: cell-based, human; conditions: read-out: GI50 SRB Assay NCI-H460; 48 h treatment; average of n ≥ 3
[1] = biological target: T1, LAP (from porcine kidney microsomes) (Sus scrofa, UniProt P15145); assay: In vitro LAP cleavage assay; format: in vitro ADME; conditions: for % Cleavage by LAP: area ratio of parent drug and prodrug (HPLC); for % Cleavage by LAP / Specific Activity of LAP: pH 7.2, 37 °C; for Cleavage rate relative to corresponding serinamide analogue: glycinamide versus serinamide prodrug of the same isomer; for Specific Activity of LAP: rate study; for Cleavage with a large amount of LAP (in words): 1.5 units of LAP
T1 sequence (P15145 1-963): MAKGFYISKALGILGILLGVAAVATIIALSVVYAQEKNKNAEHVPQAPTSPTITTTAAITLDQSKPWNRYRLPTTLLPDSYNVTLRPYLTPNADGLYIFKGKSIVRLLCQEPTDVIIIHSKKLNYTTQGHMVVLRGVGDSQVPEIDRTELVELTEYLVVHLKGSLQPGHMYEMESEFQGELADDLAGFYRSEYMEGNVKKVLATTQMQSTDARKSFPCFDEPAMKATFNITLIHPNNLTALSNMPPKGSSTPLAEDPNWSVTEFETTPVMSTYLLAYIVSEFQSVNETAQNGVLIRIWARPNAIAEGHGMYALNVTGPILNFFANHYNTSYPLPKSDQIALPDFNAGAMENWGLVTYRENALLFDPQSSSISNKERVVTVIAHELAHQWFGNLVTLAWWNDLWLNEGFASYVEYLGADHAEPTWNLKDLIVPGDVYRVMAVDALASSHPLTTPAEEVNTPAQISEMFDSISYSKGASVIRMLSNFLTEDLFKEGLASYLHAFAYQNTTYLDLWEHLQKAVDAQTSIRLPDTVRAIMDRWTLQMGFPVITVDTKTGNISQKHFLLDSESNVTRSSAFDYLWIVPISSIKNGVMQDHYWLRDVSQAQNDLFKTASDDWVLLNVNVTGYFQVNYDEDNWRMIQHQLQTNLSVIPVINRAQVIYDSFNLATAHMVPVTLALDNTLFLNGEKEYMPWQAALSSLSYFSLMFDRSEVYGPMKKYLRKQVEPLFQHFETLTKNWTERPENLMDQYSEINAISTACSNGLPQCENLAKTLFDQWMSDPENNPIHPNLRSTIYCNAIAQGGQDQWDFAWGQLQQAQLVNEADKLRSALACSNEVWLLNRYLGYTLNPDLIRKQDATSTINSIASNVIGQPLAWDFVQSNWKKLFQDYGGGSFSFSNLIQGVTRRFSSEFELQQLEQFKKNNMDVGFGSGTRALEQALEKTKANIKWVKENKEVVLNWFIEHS

DU-145 (prostate) = assay: SRB cytotoxicity assay, DU-145; format: cell-based, human; conditions: read-out: GI50 SRB Assay DU-145; 48 h treatment; average of n ≥ 3
[2] = tested on: human cancer cell lines [SK-OV-3 (ovarian), NCI-H460 (lung), and DU-145 (prostate)]; assay: SRB cytotoxicity, stated across all three cell lines; format: cell-based; conditions: for GI50 values described in words: parent drugs, three cell lines
HUVECs [3] = assay: In vitro HUVEC tubule disruption assay; format: cell-based, human; conditions: for Disruption of capillary-like network of tubules (HUVECs): concentration of 0.1 μM; for Disruption of HUVEC tubular network on matrigel: concentration of 1.0 μM
How it was run: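 HUVECs (124,000 cells in M200 growth factors) plated on Matrigel (9.5 mg/mL) that had been pre-set 60 min at 37 °C; cells incubated 16 h at 37 °C to form tubule network. Test compound then added at 0.01, 0.1 or 1.0 μM. Network photographed, 9 fields/well, 40x objective.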

[4] = tested on: MDA-MB-231-luc human breast tumor; assay: In vivo dynamic bioluminescence imaging; design: species or system SCID mice; conditions: for BLI signal compared with baseline (significance): 4 h and 24 h
tubulin = assay: Colchicine binding assay; conditions: inhibitor 5 μM; 1.0 μM tubulin, 5.0 μM [3H]colchicine
SK-OV-3 (ovarian) = assay: SRB cytotoxicity assay, SK-OV-3; format: cell-based, human; conditions: read-out: GI50 SRB Assay SK-OV-3; 48 h treatment; average of n ≥ 3
HUVECs [5] = conditions: cited from earlier work

Molecule: COc1ccc2c(c1NC(=O)[C@@H](N)CO)CCCC=C2c1cc(OC)c(OC)c(OC)c1.Cl [Compound 39, (S)-2-Amino-3-hydroxy-N-(3-methoxy-9-(3,4,5-trimethoxyphenyl)-6,7-dihydro-5H-benzo[7]annulen-4-yl)propanamide hydrochloride]
GI50 (NCI-H460 (lung)): 53.8 ± 0.864 µM | % Cleavage by LAP [1]: < 10% | GI50 (DU-145 (prostate)): 69.4 ± 31.3 µM

% Cleavage by LAP [1]: 100% | Cleavage rate relative to corresponding serinamide analogue [1]: more than 100 times
Molecule: COc1ccc(/C=C/c2cc(OC)c(OC)c(OC)c2)c(NC(=O)CN)c1.Cl [Compound 18, (E)-2-amino-N-(5-methoxy-2-(3,4,5-trimethoxystyryl)phenyl)acetamide hydrochloride]
Cytotoxicity against selected human cancer cell lines (in words) [2]: more cytotoxic than the corresponding serinamide AAPC 17 | Cleavage by LAP (in words) [1]: quantitative cleavage; also recorded: quantitatively cleaved

Molecule: COc1ccc(/C=C\c2cc(OC)c(OC)c(OC)c2)c(N)c1N [Compound 8, (Z)-2-(2′,3′-Diamino-4′-methoxyphenyl)-1-(3,4,5-trimethoxyphenyl)ethene]
GI50 values described in words [2]: highly potent | Disruption of capillary-like network of tubules (HUVECs) (HUVECs [3]): significant disruption | Disruption of HUVEC tubular network on matrigel (HUVECs [3]): extensive disruption

Molecule: COc1ccc(/C=C\c2cc(OC)c(OC)c(OC)c2)c(NC(=O)CN)c1NC(=O)CN.Cl.Cl [Compound 24, (Z)-N,N'-(3-methoxy-6-(3,4,5-trimethoxystyryl)-1,2-phenylene)bis(2-aminoacetamide)]
Cleavage by LAP (in words) [1]: resistant to LAP mediated cleavage | Disappearance of the prodrug on LAP treatment ([1]; LAP 0.12 units, by 25 h): greater than 95% | % Cleavage by LAP [1]: <10-90%

Molecule: COc1ccc(/C=C\c2cc(OC)c(OC)c(OC)c2)cc1OP(=O)(O)O [CA4P, combretastatin A-4 phosphate, reference compound]
BLI signal compared with baseline (significance) ([4]; CA4P 120 mg/kg ip): significantly less signal | BLI signal versus saline control (significance) ([4]; CA4P 120 mg/kg ip, p<0.05): significantly different from saline

% Cleavage by LAP [1]: < 10%
Molecule: COc1ccc2c(c1NC(=O)[C@@H](N)CO)CCC=C2c1cc(OC)c(OC)c(OC)c1.Cl [Compound 38, (S)-2-Amino-3-hydroxy-N-(2-methoxy-5-(3,4,5-trimethoxyphenyl)-7,8-dihydronaphthalen-1-yl)propanamide hydrochloride]

Molecule: (Z)-2-(2'-Methoxy-4'-aminophenyl)-1-(3,4,5-trimethoxyphenyl)ethene hydrochloride [Compound 9]
Inhibition of Colchicine Binding (% Inhibition±SD) (tubulin): 75±0.90% | GI50 (NCI-H460 (lung)): 0.0263 ± 0.0161 µM | GI50 (DU-145 (prostate)): 0.0285 ± 0.0232 µM | GI50 (SK-OV-3 (ovarian)): 7.35 ± 3.5 nM

Molecule: COc1ccc2c(c1NC(=O)CN)CCC=C2c1cc(OC)c(OC)c(OC)c1.Cl [Compound 44, 2-Amino-N-(2-methoxy-5-(3,4,5-trimethoxyphenyl)-7,8-dihydronaphthalen-1-yl)acetamide hydrochloride]
% Cleavage by LAP [1]: 100% | Specific Activity of LAP [1]: 15.5 μM/min/enzyme unit | BLI signal versus saline control (significance) ([4]; 5 mg/kg ip, 4 h time point): not significantly different from saline control | BLI signal versus saline control (significance) ([4]; 15 mg/kg ip, p<0.05): significantly different from saline | BLI signal compared with baseline (significance) ([4]; 10 or 15 mg/kg ip): significantly less signal

Molecule: COc1ccc(/C=C\c2cc(OC)c(OC)c(OC)c2)c(NC(=O)[C@@H](N)CO)c1.Cl [Compound 15, (S,Z)-2-amino-3-hydroxy-N-(5-methoxy-2-(3,4,5-trimethoxystyryl)phenyl)propanamide hydrochloride]
Cytotoxicity against selected human cancer cell lines (in words) [2]: significant cytotoxicity | Cleavage by LAP (in words) [1]: effectively cleaved | Specific Activity of LAP [1]: 1.2 μM/min/enzyme unit

Molecule: COc1ccc2c(c1NC(=O)CN)CCCC=C2c1cc(OC)c(OC)c(OC)c1.Cl [Compound 45, 2-Amino-N-(3-methoxy-9-(3,4,5-trimethoxyphenyl)-6,7-dihydro-5H-benzo[7]annulen-4-yl)acetamide hydrochloride]
% Cleavage by LAP [1]: 100%

Molecule: COc1ccc(/C=C\c2cc(OC)c(OC)c(OC)c2)c(N)c1N.Cl [Compound 10, (Z)-2-(2′,3′-Diamine hydrochloride-4′-methoxyphenyl)-1-(3,4,5-trimethoxyphenyl)ethene]
Disruption of capillary-like network of tubules (HUVECs) (HUVECs [3]): significant disruption | Disruption of HUVEC tubular network on matrigel (HUVECs [3]): extensive disruption | Reduction in light emission (BLI) relative to baseline ([4]; 80 mg/kg ip, 2 h post treatment, 17 min time-point): approximately 95% | Reduction in bioluminescence compared to saline control ([4]; 80 mg/kg, 2 h post treatment): greater than 95%

Molecule: COc1ccc(/C=C\c2cc(OC)c(OC)c(OC)c2)c(N)c1 [Compound 7, (Z)-2-(2′-amino-4′-methoxyphenyl)-1-(3,4,5-trimethoxyphenyl)ethene]
GI50 values described in words [2]: highly potent

Molecule: COc1ccc(/C=C\c2cc(OC)c(OC)c(OC)c2)cc1NC(=O)[C@@H](N)CO.Cl [AVE8062, reference compound]
Cleavage by LAP (in words) [1]: effectively cleaved

Molecule: COc1ccc(/C=C\c2cc(OC)c(OC)c(OC)c2)c(NC(=O)[C@@H](N)CO)c1NC(=O)[C@@H](N)CO [Compound 22, (2S, 2'S)-N, N’-(3-methoxy-6-((Z)-3,4,5-trimethoxystyryl)-1,2-phenylene)bis(2-amino-3-hydroxypropanamide)]
Cleavage by LAP (in words) [1]: resistant to LAP mediated cleavage | Cleavage with a large amount of LAP (in words) [1]: did not result in any observable cleavage

Molecule: COc1ccc(/C=C/c2cc(OC)c(OC)c(OC)c2)c(NC(=O)C(N)CO)c1.Cl (stereo in doubt) [Compound 17, (S,E)-2-amino-3-hydroxy-N-(5-methoxy-2-(3,4,5-trimethoxystyryl)phenyl)propanamide hydrochloride]
Cleavage by LAP (in words) [1]: effectively cleaved

Molecule: COc1ccc2c(c1N)CCCC=C2c1cc(OC)c(OC)c(OC)c1 [Compound 33, 1-Amino-2-methoxy-5-(3’,4’,5’-trimethoxyphenyl)-benzosuber-5-ene]
GI50 values described in words [2]: highly potent | HUVEC tubule disruption and cell rounding effect (HUVECs [5]; 0.1 μM): significant tubule disruption and cell rounding effect | HUVEC tubule disruption and cell rounding effect (HUVECs [5]; 1 μM): greatly enhanced | HUVEC tube disruption and cell rounding capability (HUVECs [5]): robust tubule disruption

Molecule: COc1ccc(/C=C\c2cc(OC)c(OC)c(OC)c2)c(NC(=O)[C@@H](N)CO)c1NC(=O)[C@@H](N)CO.Cl.Cl [Compound 23, (2S, 2'S)-N, N’-(3-methoxy-6-((Z)-3,4,5-trimethoxystyryl)-1,2-phenylene)bis(2-amino-3-hydroxypropanamide) dihydrochloride]
Cleavage by LAP (in words) [1]: resistant to LAP mediated cleavage | Cleavage with a large amount of LAP (in words) [1]: did not result in any observable cleavage

% Cleavage by LAP [1]: 100% | Cleavage rate relative to corresponding serinamide analogue [1]: 150 times | Specific Activity of LAP [1]: 180 μM/min/enzyme unit
Molecule: COc1ccc(/C=C\c2cc(OC)c(OC)c(OC)c2)c(NC(=O)CN)c1.Cl [Compound 16, (Z)-2-amino-N-(5-methoxy-2-(3,4,5-trimethoxystyryl)phenyl)acetamide hydrochloride]
Cytotoxicity against selected human cancer cell lines (in words) [2]: significant cytotoxicity | Cleavage by LAP (in words) [1]: quantitative cleavage; also recorded: quantitatively cleaved
